Reference: ChEMBL document CHEMBL1143826, “Treatment of Staphylococcus aureus biofilm infection by the quorum-sensing inhibitor RIP” (2007)

What was measured:
Format in all cases: functional
Conditions in all cases: route intraperitoneal
Staphylococcus aureus [1] = test: Antibacterial activity against Staphylococcus aureus SD in rat graft model assessed as biofilm reduction at 10 mg/kg, ip administered as seven doses, 2 days after graft implantation
Summary of the method: (§1)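 Wistar rats (n = 5) with 1-cm2 collagen-sealed Dacron grafts implanted subcutaneously. 2 × 10^7 exponentially growing bacteria inoculated onto the graft. RIP given intraperitoneally daily for 1, 4 or 7 days, starting immediately after implantation or 2 days later. Grafts explanted on day 10. Bacterial load expressed as CFU/ml; detection limit 10 CFU/ml. Untreated challenged controls.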

Staphylococcus aureus [2] = test: Antibacterial activity against Staphylococcus aureus SD in rat graft model assessed as biofilm reduction at 30 mg/kg, ip administered as seven doses, 2 days after graft implantation; summary of the method: as §1
Staphylococcus aureus [3] = test: Antibacterial activity against Staphylococcus aureus SD in rat graft model assessed as biofilm reduction at 20 mg/kg, ip administered as seven doses, 2 days after graft implantation; summary of the method: as §1
Staphylococcus aureus [4] = test: Antibacterial activity against Staphylococcus aureus SD in rat graft model assessed as biofilm reduction at 10 mg/kg, ip administered as single dose, 2 days after graft implantation; summary of the method: as §1
Staphylococcus aureus [5] = test: Antibacterial activity against Staphylococcus aureus SD in rat graft model assessed as biofilm reduction at 10 mg/kg, ip administered as four doses, 2 days after graft implantation; summary of the method: as §1
Staphylococcus aureus [6] = test: Antibacterial activity against Staphylococcus aureus SD in rat graft model assessed as biofilm reduction at 30 mg/kg, ip administered as single dose, 2 days after graft implantation; summary of the method: as §1
Staphylococcus aureus [7] = test: Antibacterial activity against Staphylococcus aureus SD in rat graft model assessed as biofilm reduction at 20 mg/kg, ip administered as four doses, 2 days after graft implantation; summary of the method: as §1
Staphylococcus aureus [8] = test: Antibacterial activity against Staphylococcus aureus SD in rat graft model assessed as biofilm reduction at 30 mg/kg, ip administered as single dose immediately after graft implantation; summary of the method: as §1
Staphylococcus aureus [9] = test: Antibacterial activity against Staphylococcus aureus SD in rat graft model assessed as biofilm reduction at 30 mg/kg, ip administered as four doses, 2 days after graft implantation; summary of the method: as §1
Staphylococcus aureus [10] = test: Antibacterial activity against Staphylococcus aureus SD in rat graft model assessed as biofilm reduction at 10 mg/kg, ip administered as single dose immediately after graft implantation; summary of the method: as §1
Staphylococcus aureus [11] = test: Antibacterial activity against methicillin-resistant Staphylococcus aureus ATCC 43300 in rat graft model assessed as biofilm reduction at 10 mg/kg, ip administered as seven dose, 3 days after graft implantation
Summary of the method: (§2)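 Wistar rats (n = 15) with subcutaneous 1-cm2 collagen-sealed Dacron grafts challenged with MRSA. Treatment began 3 days after implantation, once the biofilm was established. RIP 10 mg/kg and/or teicoplanin 3 mg/kg given ip daily for 7 days. Grafts explanted on day 10 and counted as CFU/ml. Untreated controls explanted on days 3 and 10.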

Staphylococcus aureus [12] = test: Antibacterial activity against Staphylococcus aureus SD in rat graft model assessed as biofilm reduction at 20 mg/kg, ip administered as single dose, 2 days after graft implantation; summary of the method: as §1
Staphylococcus aureus [13] = test: Antibacterial activity against Staphylococcus aureus SD in rat graft model assessed as biofilm reduction at 20 mg/kg, ip administered as single dose immediately after graft implantation; summary of the method: as §1
Staphylococcus aureus [14] = test: Antibacterial activity against methicillin-resistant Staphylococcus aureus ATCC 43300 in rat graft model assessed as biofilm reduction at 3 mg/kg, ip administered as seven dose, 3 days after graft implantation; summary of the method: as §2

## H-YSPWTNF-NH2
Staphylococcus aureus [1]
  CFU/ml: 6700
Staphylococcus aureus [2]
  CFU/ml: 290
Staphylococcus aureus [3]
  CFU/ml: 410
Staphylococcus aureus [4]
  CFU/ml: 8400000
Staphylococcus aureus [5]
  CFU/ml: 53000
Staphylococcus aureus [6]
  CFU/ml: 760000
Staphylococcus aureus [7]
  CFU/ml: 6300
Staphylococcus aureus [8]
  CFU/ml: 2300
Staphylococcus aureus [9]
  CFU/ml: 850
Staphylococcus aureus [10]
  CFU/ml: 50000
Staphylococcus aureus [11]
  CFU/ml: 78000
Staphylococcus aureus [12]
  CFU/ml: 3000000
Staphylococcus aureus [13]
  CFU/ml: 9400
Staphylococcus aureus [14]
  CFU/ml: 36000
